Results from ChEMBL document CHEMBL1221219, “Selective blockade of 2-arachidonoylglycerol hydrolysis produces cannabinoid behavioral effects” (Nat Chem Biol, 2009).
Calls of active or inactive are those of the source. No cut-off for these calls is given here.

Columns and labels:
[1] = biological target: T1, Monoglyceride lipase (Mus musculus) (UniProt O35678); experiment: Inhibition of MAGL in C57B1/6J mouse brain membrane after 30 mins by competitive activity-based protein profiling method; type: cell membranes
T1 sequence (whole entry): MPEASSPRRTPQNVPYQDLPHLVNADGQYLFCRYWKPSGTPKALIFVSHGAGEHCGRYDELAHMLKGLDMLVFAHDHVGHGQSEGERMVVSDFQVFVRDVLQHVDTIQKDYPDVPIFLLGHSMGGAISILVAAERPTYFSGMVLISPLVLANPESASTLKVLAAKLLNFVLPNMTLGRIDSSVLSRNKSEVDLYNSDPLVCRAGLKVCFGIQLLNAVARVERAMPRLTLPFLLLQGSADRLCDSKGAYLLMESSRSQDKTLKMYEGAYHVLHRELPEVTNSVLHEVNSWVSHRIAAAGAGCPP
Summary of the method: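 Mouse brain membrane proteome (1 mg ml^-1 in PBS) preincubated 30 min at 37°C with inhibitor (1 nM-10 μM). FP-rhodamine then added (2 μM final) for 30 min at room temperature. Reaction quenched in SDS loading buffer, boiled 5 min at 90°C, resolved by SDS-PAGE and read by in-gel fluorescence.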

Monoglyceride lipase = biological target: T2, Monoglyceride lipase (Rattus norvegicus, UniProt Q8R431); experiment: Inhibition of MAGL in Wistar rat brain
T2 sequence (Q8R431 whole entry): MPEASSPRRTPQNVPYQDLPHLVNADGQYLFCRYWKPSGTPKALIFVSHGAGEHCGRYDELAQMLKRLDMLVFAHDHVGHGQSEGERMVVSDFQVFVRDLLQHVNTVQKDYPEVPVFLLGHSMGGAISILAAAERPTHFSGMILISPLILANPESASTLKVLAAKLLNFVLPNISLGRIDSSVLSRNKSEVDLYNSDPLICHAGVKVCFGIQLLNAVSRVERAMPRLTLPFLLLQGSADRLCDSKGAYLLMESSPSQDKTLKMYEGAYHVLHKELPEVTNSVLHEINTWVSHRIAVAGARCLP

[2] = biological target: T3, Monoacylglycerol lipase ABHD6 (Mus musculus) (UniProt Q8R2Y0); experiment: Inhibition of ABHD6 in C57B1/6J mouse brain membrane after 30 mins by competitive activity-based protein profiling method; type: cell membranes
T3 sequence (whole entry): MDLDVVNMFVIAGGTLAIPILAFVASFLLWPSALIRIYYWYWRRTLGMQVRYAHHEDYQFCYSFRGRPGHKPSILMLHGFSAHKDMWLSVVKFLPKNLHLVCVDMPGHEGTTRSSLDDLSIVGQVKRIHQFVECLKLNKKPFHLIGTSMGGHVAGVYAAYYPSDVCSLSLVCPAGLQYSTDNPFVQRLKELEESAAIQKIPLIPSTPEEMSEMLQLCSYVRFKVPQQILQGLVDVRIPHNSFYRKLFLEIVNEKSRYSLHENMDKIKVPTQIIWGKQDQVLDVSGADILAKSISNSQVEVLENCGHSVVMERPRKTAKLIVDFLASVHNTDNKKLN
Summary of the method: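 Mouse brain membrane proteome at 1 mg ml^-1 in PBS was preincubated with inhibitor (1 nM-10 μM) for 30 min at 37°C. FP-rhodamine was then added at 2 μM final for 30 min at room temperature, followed by SDS-PAGE and in-gel fluorescence scanning.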

Row | Compound | inhibition [1] | IC50 (Monoglyceride lipase) | inhibition [2]
1 | COc1ccc(C(O)(c2ccc(OC)cc2)C2CCN(C(=O)Oc3ccc([N+](=O)[O-])cc3)CC2)cc1 | Active | – | –
2 | O=C(Nc1cccc(-c2ccccc2)c1)OC1CCCCC1 | – | 200 µM | –
3 | O=C(Oc1ccc([N+](=O)[O-])cc1)N1CCN(C(c2ccc(F)cc2)c2ccc(F)cc2)CC1 | Active | – | Active
4 | CN(Cc1cccc(-c2ccncc2)c1)C(=O)Oc1ccc([N+](=O)[O-])cc1 | Active | – | Active
5 | COc1ccc(C(c2ccc(OC)cc2)N2CCN(C(=O)Oc3ccc([N+](=O)[O-])cc3)CC2)cc1 | Active | – | Active
